# The list is not random: actives were taken first. Their share in the collection is about 3.8%.
# SIRT5 block: SIRT5 desuccinylase inhibitors, primary screen, biochemical, fluorescence imaging, single point, set 5; Purified SirT5, succinyl-peptide AMC, trypsin-coupled fluorescence; inhibition, % at 15 µM; actives 1.1% (n = 330,000); in the data active means inhibition above about 15%
# Target sequence (Q9NXA8 whole entry, looked up): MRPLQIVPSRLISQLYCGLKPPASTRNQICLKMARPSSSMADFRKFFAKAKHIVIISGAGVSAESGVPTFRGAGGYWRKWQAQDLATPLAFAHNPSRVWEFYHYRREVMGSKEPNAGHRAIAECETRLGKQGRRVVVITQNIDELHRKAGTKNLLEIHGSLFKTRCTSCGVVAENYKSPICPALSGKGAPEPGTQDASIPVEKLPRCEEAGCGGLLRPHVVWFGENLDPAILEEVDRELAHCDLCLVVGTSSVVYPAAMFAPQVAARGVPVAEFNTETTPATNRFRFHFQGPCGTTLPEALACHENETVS
# FGF22 binding: binders of human FGF22 protein, primary screen, FGF22 synaptogenesis inhibitor project, biophysical, thermal shift, single point; Fibroblast growth factor 22 (Homo sapiens), Q9HCT0; recombinant FGF22 thermal shift, SYPRO orange fluorescence; percent of sucrose octasulfate shift, DMSO zero; activity (Tm shift, normalised), % at 9.99 µM; actives 1.5% (n = 340,000); AID 651658, 2012;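 active means mean Tm shift, scaled 0 neutral to 100 positive control, at about 1.3% or above, every replicate too, limit read from the data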
# Target sequence (Q9HCT0 whole entry, looked up): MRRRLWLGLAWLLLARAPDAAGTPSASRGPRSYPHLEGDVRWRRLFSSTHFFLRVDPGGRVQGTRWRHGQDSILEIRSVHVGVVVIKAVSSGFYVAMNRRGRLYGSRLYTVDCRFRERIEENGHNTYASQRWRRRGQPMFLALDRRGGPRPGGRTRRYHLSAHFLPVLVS
# ARNT TACC3 PPI: disruptors of ARNT/TACC3 protein interaction, primary screen, biochemical, AlphaScreen, single concentration; Transforming acidic coiled-coil-containing protein 3 (Homo sapiens), Q9Y6A5; inhibition, % at 9.99 µM; AlphaScreen His-ARNT PAS-B/GST-TACC3 binding, luminescence; TACC3 fragment carries E629A point mutation; actives 0.66% (n = 390,000);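 active means mean inhibition of replicates at least 50% and at least half of replicates each reaching 50%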
# XiGFP reactiv: activators of inactive X chromosome reactivation, primary screen, imaging, XiGFP fibroblasts, GFP high-content imaging, set 2. actives 0.055% (n = 360,000). AID 743238, 2013. XiGFP mouse fibroblasts, % GFP-positive cells imaging, 3 d; cells co-treated with 5-aza-dC sensitizer; scaled so ellipticine positive control = 100%. activation, % at 7.58 µM;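 active means mean normalized replicate activation at least 10% and every replicate at or above 10%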
#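 Assay system – SV40-immortalized XiGFP fibroblast cells, line 68-5-11 · Buffer or medium – DMEM supplemented with 5-aza-dC as sensitizing agent · Dosing – one concentration, pinned · Benchmarks – positive control ellipticine, 6 µM final · Times – 3 days compound exposure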
# FN deposition inh: inhibitors of fibronectin matrix deposition, primary screen, AH1F cells, Alexa488-fibronectin fluorescence, plate reader; AH1F fibroblasts, overnight; inhibition, % at 12.6 µM; actives 0.086% (n = 350,000);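 active means mean inhibition across replicates of 30% or more, regardless of how many single replicates reach that level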
#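 Assay system: AH1F fibroblasts / Quantity: 10000 cells per well / Medium: DMEM plus 2% serum, read in PBS / Reagent: labelled fibronectin 24 nM / Dosing: single dose, pinned / Times: 1 h cell attachment, overnight exposure to compound and label / Signal: fluorescence, ex 485 nm, em 525 nm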
# DENV2 CPE: inhibitors of DENV2 cytopathic effect, primary screen, cell-based, plate reader, single concentration | DENV2-infected cells, cytopathic effect rescue | CPE inhibition, % at 9.99 µM | actives 1.7% (n = 350,000) | AID 651640, 2012; in the data active means CPE inhibition above about 20%, passing the limit was not always enough; tested in BHK-21 cells
# A number is an active result; n = inactive; u = inconclusive; x = no result given; ! = not active in a repeat.
SMILES,SIRT5 block,FGF22 binding,ARNT TACC3 PPI,XiGFP reactiv,FN deposition inh,DENV2 CPE
CC(=O)N(C)C[C@@H]1Oc2c(NC(=O)NC(C)C)cccc2C(=O)N(C)C[C@H]1C,x,x,x,n,n,x
N/C(=N\c1nc(CSc2nc3ccccc3s2)cc(=O)[nH]1)Nc1ccc(F)cc1,n,n,n,34.9,n,n
C/C=C/c1cnc2c(c1)C(=O)N([C@@H](C)CO)C[C@H](C)[C@H](CN(C)C(=O)C1CCOCC1)O2,n,n,n,n,x,n
COc1ccccc1CNc1nc(=S)[nH]c2cc(OC)c(OC)cc12,n,n,53,n,n,n
COc1ccc(NC(=O)Nc2ccc3c(c2)C(=O)N([C@@H](C)CO)C[C@@H](C)[C@@H](CN(C)Cc2ccccc2)OCCCC[C@H](C)O3)cc1,n,n,n,n,n,42
COc1cc(/C=N/NC(=O)c2cccnc2)ccc1OCC(=O)Nc1ccccc1Cl,n,43,n,n,n,n
COC(=O)C(=C/C=C/c1cccnc1)C(=O)OC,n,43,n,n,n,n
COc1ccccc1-c1cccc([C@@H]2C[C@H]3[C@H](CON3C)CN2C(=O)CCc2ccccc2)c1,17,n,n,x,n,n
CO/N=C/C(C#N)=C/c1ccc(OC)c(OC)c1,n,n,n,n,n,n
Cc1cc(-c2cc(C)c(N)cc2C)c(C)cc1N,19,n,n,n,n,n
O=c1c(N2CCOCC2)coc2ccccc12,n,n,n,n,x,n
CC(=O)NC[C@H]1[C@H](c2ccc(-c3ccccc3F)cc2)[C@H](CO)N1C(=O)C1CC1,n,n,n,n,n,53.1
O=C(Cc1ccccc1F)Nc1cccc(S(=O)(=O)N2CCOCC2)c1,17.1,n,n,n,n,n
COc1ccc2c3c(n(C)c2c1)[C@H](CO)N(C(=O)C1CC1)CC31CCN(C(=O)c2ccncc2)CC1,n,n,x,n,x,32
CO[C@H]1CN(C)C(=O)c2ccc(NC(=O)c3ccc(F)cc3)cc2OC[C@@H](C)N(C(=O)c2ccc(F)cc2)C[C@H]1C,n,n,n,n,n,n
Cc1ccc(S(=O)(=O)NC[C@H]2CC[C@H]3[C@H](CN3Cc3cc(-c4ccccc4)on3)O2)cc1,n,x,x,x,x,n
COc1ccc(NC(=O)Nc2ccc3c(c2)CC(=O)N([C@H](C)CO)C[C@H](C)[C@@H](CN(C)S(=O)(=O)c2ccc(F)cc2)O3)cc1,n,n,n,14.7,n,n
CC(=O)Nc1cccc(/C(C)=N/Nc2ccc(S(=O)(=O)Nc3ccccc3C(=O)O)cc2[N+](=O)[O-])c1,21,n,n,n,n,n
CO[C@H]1CC[C@@H]2CCOc3c(C#N)cccc3C(=O)N(C)C[C@H](C)C(=O)N(C)C[C@@H]1O2,20,n,n,n,n,n
C[C@@H]1CN([C@@H](C)CO)C(=O)Cc2cc(NS(=O)(=O)c3cccs3)ccc2O[C@@H]1CN(C)Cc1ccc(-c2ccccc2)cc1,n,n,x,n,n,44.3
Cn1c(=O)c2[nH]c(NN=Cc3ccccc3)nc2n(C)c1=O,x,n,n,n,n,n
COc1cccc(-c2ccc([C@H]3[C@H]4CN(CC5CC5)CCCCN4[C@H]3CO)cc2)c1,n,n,x,n,x,n
C[C@H](CO)N1C[C@H](C)[C@@H](CN(C)C(=O)C2CC2)Oc2cc(C3=CCCC3)ccc2S1(=O)=O,x,x,x,n,n,x
CCCNC(=O)N1[C@@H]2c3cccc(=O)n3C[C@H]1[C@H](CO)[C@H]2C(=O)N1CCC(Cc2ccccc2)CC1,n,n,n,n,n,n
COc1ccc(NC(=O)N(C)C[C@H]2Oc3ccc(NS(=O)(=O)c4ccc(OC)cc4)cc3CC(=O)N([C@@H](C)CO)C[C@H]2C)cc1,n,n,n,n,x,n
SMILES,SIRT5 block,FGF22 binding,ARNT TACC3 PPI,XiGFP reactiv,FN deposition inh,DENV2 CPE
COCC(=O)Nc1ccc2c(c1)OC[C@@H](C)N(C(=O)NC(C)C)C[C@@H](C)[C@@H](OC)CN(C)C2=O,n,n,n,n,n,n
C[C@H]1CN([C@@H](C)CO)C(=O)c2cc(NS(=O)(=O)c3cn(C)cn3)ccc2O[C@@H]1CN(C)Cc1ccccc1,n,n,n,n,x,23.7
CC(C)(C)S(=O)N1Cc2cc(C(=O)NCc3ccc4c(c3)OCO4)nc(-c3cccc(C#CCC4CCCC4)c3)c2[C@@H]1CCO (some centres not stated),n,n,x,x,x,49.4
CCCCN1C(=O)C(CC(=O)NCCCN(C)C)CC(C(=O)N(CC)CC)=C1C (configuration not stated),x,43,x,n,n,n
C[C@H](NC(=O)C[C@H]1C[C@H]2c3cc(NC(=O)c4cccnc4)ccc3O[C@H]2[C@H](CO)O1)c1ccccc1,n,n,n,n,x,n
O=C1c2ccccc2C(Nc2ccc(F)c(Cl)c2)N1Cc1ccco1 (configuration not stated),n,n,n,n,n,35.7
Cc1c(Nc2ccc3nonc3c2[N+](=O)[O-])c(=O)n(-c2ccccc2)n1C,n,n,n,n,n,n
COC(=O)c1sc(-c2ccccc2)cc1NC(=O)C1CC1,n,n,n,n,n,n
CC(C)[C@H](NC(=O)c1ccc(Cl)c(Cl)c1)C(=O)N1CCC[C@H]1C(=O)NCCc1ccccc1Cl,n,n,x,n,n,23
CCN(C[C@H]1N[C@@](C)(C(=O)OC)[C@H]2C(=O)N(C)C(=O)[C@@H]12)C(=O)c1ccc(C)cc1,n,n,n,n,n,u
CC(C)CN(CC(C)C)S(=O)(=O)N1CCC(C(=O)NCc2ccc(F)cc2)CC1,x,x,n,x,x,x
C[C@@H]1CN([C@@H](C)CO)S(=O)(=O)c2ccc(-c3ccncc3)cc2O[C@@H]1CN(C)C(=O)CC1CC1,n,n,n,n,x,n

# Bioassay records from PubChem BioAssay.
